From ChEMBL document CHEMBL1156387, “Novel esters of glaucarubolone as inducers of terminal differentiation of promyelocytic HL-60 cells and inhibitors of 7,12-dimethylbenz[a]anthracene-induced preneoplastic lesion formation in mouse mammary organ culture” (J Nat Prod, 2001)
One block for each compound: values may come before it.

Experiments:
[1] = Toxicity in BALB/c mouse mammary organ culture assessed as morphological changes in mammary gland at 2 uM after 10 days; format: tissue-based; conditions: ex_vivo, 240 h
Procedure, shortened: (§1)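 Female BALB/c mice, 4 weeks old, primed 9 days with estradiol 1 μg plus progesterone 1 mg. Thoracic glands were cultured 10 days with insulin, prolactin, aldosterone and hydrocortisone plus test agent at 2 μM. DMBA 2 μg/mL was given for 24 h on day 3. Regression followed for 14 days in insulin alone. Glands were formalin-fixed and alum carmine-stained. Lesion incidence gave % inhibition versus DMBA control. Toxicity was scored as duct dilation or amorphous disintegration.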

HL-60 [2] = test: Cytotoxicity against human HL60 cells assessed as loss of membrane integrity after 4 days by trypan blue exclusion assay; format: functional, cell-based; conditions: HL-60, 96 h
Procedure, shortened: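 After 18 h recovery at 10^5 cells/mL, HL-60 cells were treated 4 days with samples (final DMSO 0.1% v/v). Cells were mixed 1:4 with trypan blue (0.2% w/v in PBS), held at least 5 min at room temperature and counted by hemocytometer. Viability was taken from duplicate samples; IC50 from 5–7 concentrations in duplicate.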

HL-60 [3] = test: Antiproliferative activity against human HL60 cells assessed as inhibition of [3H]thymidine incorporation after 4 days by liquid scintillation counter; format: functional, cell-based
Procedure, shortened: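 HL-60 cells in log phase diluted to 10^5 cells/mL, preincubated 18 h, then exposed to samples in DMSO (final 0.1% v/v; DMSO-only controls) for 4 days. Cells then pulsed with [3H]thymidine (0.5 μCi/mL, 65 Ci/mmol) for 18 h at 37 °C, 5% CO2, harvested onto glass fiber filters, scintillation counted; incorporation per 10^6 cells as % of DMSO control. IC50 from 5–7 concentrations in duplicate.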

[4] = Inhibition of DMBA-induced preneoplastic lesion formation in a BALB/c mouse mammary organ culture at 2 uM pretreated for 10 days before DMBA-challenge measured after 14 days; format: functional; conditions: Mammary gland; procedure, shortened: as §1
HL-60 [5] = test: Induction of cell differentiation in human HL60 cells assessed as superoxide anion production after 4 days by NBT reduction assay; format: functional, cell-based; conditions: HL-60, 96 h
Procedure, shortened: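 Cells diluted to 10^5/mL and recovered overnight were exposed 4 days to samples (0.1% v/v DMSO final). Cell suspension (10^6 cells) was mixed 1:1 with NBT 2 mg/mL plus TPA 1 μg/mL in PBS and held 1 h at 37 °C. Formazan-positive cells were counted microscopically among >200 cells. EC50 from 5–7 concentrations in duplicate; 1α,25-dihydroxyvitamin D3 served as reference.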

HL-60 [6] = test: Selectivity index, ratio of cytotoxic IC50 to antiproliferative IC50 for human HL60 cells; format: functional
Procedure, shortened: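 Index = cytotoxic IC50 (trypan blue, 4-day HL-60 exposure) divided by antiproliferative IC50 ([3H]thymidine incorporation), each from dose–response with at least five points.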

Structure (SMILES): CC1=CC(=O)[C@@H](O)[C@]2(C)[C@H]3C4(O)OC[C@@]35[C@@H](C[C@@H]12)OC(=O)C[C@H]5[C@@H](C)[C@H]4O (single isomer, unassigned) [CHAPARRINONE]
Activity [1]: Non-toxic | IC50 (HL-60 [2]): 5000 nM | IC50 (HL-60 [3]): 1200 nM | inhibition at 2 µM [4]: 25% | EC50 (HL-60 [5]): 2400 nM | Ratio IC50 (HL-60 [6]): 4.3

Structure (SMILES): COC(=O)[C@@]12OC[C@]34[C@H]([C@@H](O)[C@@H]1O)[C@@]1(C)CC(=O)C(O)=C(C)[C@@H]1C[C@H]3OC(=O)[C@H](OC(=O)/C=C(\C)C(C)C)[C@@H]24 [BRUCEANTIN]
Activity [1]: Non-toxic | IC50 (HL-60 [2]): 40 nM | IC50 (HL-60 [3]): 40 nM | inhibition at 2 µM [4]: 70% | EC50 (HL-60 [5]): 20 nM | Ratio IC50 (HL-60 [6]): 1

Structure (SMILES): CC1=CC(=O)[C@@H](O)[C@@]2(C)[C@H]1CC[C@@]13CO[C@]4(C)[C@@H]1C(=O)O[C@H]4[C@H](O)[C@@H]32 [SAMADERIN B]
Activity [1]: Non-toxic | IC50 (HL-60 [2]): > 2000 nM | IC50 (HL-60 [3]): 400 nM | inhibition at 2 µM [4]: 0% | EC50 (HL-60 [5]): 1000 nM | Ratio IC50 (HL-60 [6]): >6

More lines, main results first:

EC50 (HL-60 [5]): 19 nM
Structure (SMILES): CC[C@](O)(CC(=O)O[C@H]1C(=O)O[C@@H]2C[C@H]3C(C)=CC(=O)[C@@H](O)[C@]3(C)[C@H]3[C@]4(O)OC[C@]32[C@@H]1[C@@H](C)[C@H]4O)C(C)C
Activity [1]: Non-toxic | IC50 (HL-60 [2]): 13 nM | IC50 (HL-60 [3]): 9 nM | inhibition at 2 µM [4]: 44% | Ratio IC50 (HL-60 [6]): 1.5

EC50 (HL-60 [5]): 500 nM
Structure (SMILES): CCC(CC)(CO)C(=O)O[C@H]1C(=O)O[C@@H]2C[C@H]3C(C)=CC(=O)[C@@H](O)[C@]3(C)[C@H]3[C@]4(O)OC[C@]32[C@@H]1[C@@H](C)[C@H]4O
Activity [1]: Non-toxic | IC50 (HL-60 [2]): 950 nM | IC50 (HL-60 [3]): 150 nM | inhibition at 2 µM [4]: 70% | Ratio IC50 (HL-60 [6]): 6.5

EC50 (HL-60 [5]): 140 nM
Structure (SMILES): CC1=CC(=O)[C@@H](O)[C@]2(C)[C@H]3[C@]4(O)OC[C@]35[C@H]([C@@H](C)[C@H]4O)[C@@H](OC(=O)CC3(O)CCC3)C(=O)O[C@@H]5C[C@@H]12
Activity [1]: Non-toxic | IC50 (HL-60 [2]): 280 nM | IC50 (HL-60 [3]): 260 nM | inhibition at 2 µM [4]: 33% | Ratio IC50 (HL-60 [6]): 1.1

EC50 (HL-60 [5]): 55 nM
Structure (SMILES): CC1=CC(=O)[C@@H](O)[C@]2(C)[C@H]3[C@]4(O)OC[C@]35[C@H]([C@@H](C)[C@H]4O)[C@@H](OC(=O)CC(C(C)C)C(C)C)C(=O)O[C@@H]5C[C@@H]12
Activity [1]: Non-toxic | IC50 (HL-60 [2]): 150 nM | IC50 (HL-60 [3]): 75 nM | inhibition at 2 µM [4]: 40% | Ratio IC50 (HL-60 [6]): 2
